We go through six compounds from ChEMBL document CHEMBL3045743, “Synthesis and herbicidal activity of isoindoline-1,3-dione substituted benzoxazinone derivatives containing a carboxylic ester group” (J Agric Food Chem, 2009).

What all share (type): functional
Experiment [1] concerns Setaria viridis. In words: Post-emergence herbicidal activity against Setaria viridis (green foxtail) assessed as growth inhibition at 75 g.a.i./ha applied at one-leaf stage measured after 15 days. Particulars: 360 h, read-out: GI. The procedure, abridged: (§1)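 Pot-grown weeds sown 5 mm deep in greenhouse clay soil (pH 6.5, 1.7% organic matter, CEC 12.9 cmol/kg) at 22-25 °C. Stock diluted with water and sprayed post-emergence: dicots at 2-leaf stage, monocots at 1-leaf stage. Untreated and DMF solvent controls were included. % growth inhibition was scored visually versus untreated controls after 15 days. Triplicates averaged.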

Experiment [2] deals with Setaria viridis. Kind of experiment: Pre-emergence herbicidal activity against Setaria viridis (green foxtail) assessed as growth inhibition at 75 g.a.i./ha applied 24 hr after seeds were sown measured after 15 days. Particulars: read-out: GI. In outline:
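Preliminary pre-emergence screen at a single rate of 75 g a.i./ha. Stock diluted with water and sprayed on greenhouse pots 24 h after seeds were sown 5 mm deep in clay soil (pH 6.5, 1.7% organic matter); grown at 22-25 °C. Untreated and DMF solvent controls included; triplicate. Visual % growth inhibition vs untreated after 15 days, averaged and banded (>80% top band).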

For experiment [3], the system named is Abutilon theophrasti. In words: Pre-emergence herbicidal activity against Abutilon theophrasti (velvetleaf) assessed as growth inhibition at 75 g.a.i./ha applied 24 hr after seeds were sown measured after 15 days. The note with it: read-out: GI. The procedure, abridged:
(§2)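 Weeds sown 5 mm deep in pots of greenhouse clay soil (pH 6.5, 37.5% clay, CEC 12.9 cmol/kg) and grown at 22-25 °C. Water-diluted formulation was applied pre-emergence 24 h after sowing. Untreated and DMF solvent controls were included. Growth inhibition was visually rated in % against untreated controls after 15 days, as the mean of triplicates.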

For experiment [4], the system named is Digitaria sanguinalis. Kind of experiment: Pre-emergence herbicidal activity against Digitaria sanguinalis (hairy crabgrass) assessed as growth inhibition at 75 g.a.i./ha applied 24 hr after seeds were sown measured after 15 days. Particulars: read-out: GI. In outline:
as §2

Experiment [5] concerns Amaranthus. In words: Pre-emergence herbicidal activity against Amaranthus ascendens assessed as growth inhibition at 75 g.a.i./ha applied 24 hr after seeds were sown measured after 15 days. The note with it: read-out: GI. The procedure, abridged:
as §2

Experiment [6] deals with Echinochloa crus-galli. In words: Pre-emergence herbicidal activity against Echinochloa crus-galli (barnyard grass) assessed as growth inhibition at 75 g.a.i./ha applied 24 hr after seeds were sown measured after 15 days. Particulars: read-out: GI. In outline: as §2
Experiment [7] concerns Chenopodium album. Kind of experiment: Pre-emergence herbicidal activity against Chenopodium album assessed as growth inhibition at 75 g.a.i./ha applied 24 hr after seeds were sown measured after 15 days. Particulars: read-out: GI. In outline:
as §2

For experiment [8], the system named is Amaranthus. Kind of experiment: Post-emergence herbicidal activity against Amaranthus ascendens assessed as growth inhibition at 75 g.a.i./ha applied at two-leaf stage measured after 15 days. The note with it: 360 h, read-out: GI. The procedure, abridged:
as §1

Experiment [9] relates to Abutilon theophrasti. Kind of experiment: Post-emergence herbicidal activity against Abutilon theophrasti (velvetleaf) assessed as growth inhibition at 75 g.a.i./ha applied at two-leaf stage measured after 15 days. The note with it: 360 h, read-out: GI. In outline:
as §1

The test system of experiment [10] is Echinochloa crus-galli. In words: Post-emergence herbicidal activity against Echinochloa crus-galli (barnyard grass) assessed as growth inhibition at 75 g.a.i./ha applied at one-leaf stage measured after 15 days. The note with it: 360 h, read-out: GI. In outline:
as §1

Experiment [11] relates to Digitaria sanguinalis. In words: Post-emergence herbicidal activity against Digitaria sanguinalis (hairy crabgrass) assessed as growth inhibition at 75 g.a.i./ha applied at one-leaf stage measured after 15 days. Particulars: 360 h, read-out: GI. The procedure, abridged: as §1
Experiment [12] has as its system Chenopodium album. In words: Post-emergence herbicidal activity against Chenopodium album assessed as growth inhibition at 75 g.a.i./ha applied at two-leaf stage measured after 15 days. The note with it: 360 h, read-out: GI. In outline:
as §1

On to `C#CCN1C(=O)COc2cc(F)c(N3C(=O)c4ccc(F)cc4C3=O)cc21`, for which the inhibition of growth at 75 g/ha in the experiment with Setaria viridis [1], in the experiment with Setaria viridis [2], in the experiment on Abutilon theophrasti [3], in the experiment on Digitaria sanguinalis [4], with Amaranthus [5] and in the experiment with Echinochloa crus-galli [6] was over 80% in each case. Moreover, the inhibition of growth at 75 g/ha in the experiment with Chenopodium album [7], in the experiment on Amaranthus [8], in the experiment with Abutilon theophrasti [9], with Echinochloa crus-galli [10], in the experiment with Digitaria sanguinalis [11] and in the experiment with Chenopodium album [12] was over 80% throughout.
Consider `CCOC(=O)C(c1ccccc1)N1C(=O)COc2cc(F)c(N3C(=O)C4=C(CCCC4)C3=O)cc21` (configuration not stated), for which the inhibition of growth at 75 g/ha is over 80% with Setaria viridis [1]; 50% in the experiment on Setaria viridis [2]; 50% in the experiment with Abutilon theophrasti [3]; 50% in the experiment with Digitaria sanguinalis [4]; over 80% in the experiment on Amaranthus [5]; under 50% in the experiment on Echinochloa crus-galli [6]. The inhibition of growth at 75 g/ha with Chenopodium album [7] was over 80%; in the experiment on Amaranthus [8], over 80%; with Abutilon theophrasti [9] it was over 80%; in the experiment with Echinochloa crus-galli [10], 50%; in the experiment with Digitaria sanguinalis [11], over 80%; in the experiment on Chenopodium album [12], over 80%.
With `CCOC(=O)C(C)(C)N1C(=O)C(C)Oc2cc(F)c(N3C(=O)C4=C(CCCC4)C3=O)cc21` (configuration not stated), the inhibition of growth at 75 g/ha was 50% with Setaria viridis [1]; under 50% with Setaria viridis [2]; under 50% in the experiment on Abutilon theophrasti [3]; under 50% with Digitaria sanguinalis [4]; 50% in the experiment with Amaranthus [5]; under 50% in the experiment on Echinochloa crus-galli [6]. The inhibition of growth at 75 g/ha in the experiment with Chenopodium album [7] is under 50%; in the experiment on Amaranthus [8] it was over 80%; with Abutilon theophrasti [9], over 80%; with Echinochloa crus-galli [10] it was 50%; in the experiment with Digitaria sanguinalis [11], 50%; in the experiment with Chenopodium album [12] it was over 80%.
For `COC(=O)CN1C(=O)C(C)Oc2cc(F)c(N3C(=O)C4=C(CCCC4)C3=O)cc21` (configuration not stated), the inhibition of growth at 75 g/ha in the experiment on Setaria viridis [1] is 50%; in the experiment on Setaria viridis [2] it was under 50%; in the experiment with Abutilon theophrasti [3], over 80%; in the experiment on Digitaria sanguinalis [4], under 50%; with Amaranthus [5], over 80%; with Echinochloa crus-galli [6] it was under 50%. For the same compound, the inhibition of growth at 75 g/ha with Chenopodium album [7] is over 80%; in the experiment with Amaranthus [8] it was over 80%; with Abutilon theophrasti [9], over 80%; in the experiment with Echinochloa crus-galli [10], under 50%; in the experiment with Digitaria sanguinalis [11], 50%; with Chenopodium album [12], over 80%.
With `CCOC(=O)CN1C(=O)C(C)Oc2cc(F)c(N3C(=O)C4=C(CCCC4)C3=O)cc21` (configuration not stated), the inhibition of growth at 75 g/ha was under 50% with Setaria viridis [1]; under 50% in the experiment on Setaria viridis [2]; over 80% in the experiment with Abutilon theophrasti [3]; under 50% in the experiment with Digitaria sanguinalis [4]; over 80% in the experiment with Amaranthus [5]; under 50% with Echinochloa crus-galli [6]. Besides, the inhibition of growth at 75 g/ha was over 80% with Chenopodium album [7]; over 80% in the experiment with Amaranthus [8]; over 80% in the experiment on Abutilon theophrasti [9]; under 50% with Echinochloa crus-galli [10]; under 50% with Digitaria sanguinalis [11]; over 80% in the experiment with Chenopodium album [12].
Regarding `CCOC(=O)C(c1ccccc1)N1C(=O)C(C)Oc2cc(F)c(N3C(=O)C4=C(CCCC4)C3=O)cc21` (configuration not stated), the inhibition of growth at 75 g/ha in the experiment with Setaria viridis [1] is 50%; in the experiment on Setaria viridis [2], over 80%; with Abutilon theophrasti [3], 50%; with Digitaria sanguinalis [4], over 80%; with Amaranthus [5] it was 50%; in the experiment on Echinochloa crus-galli [6], over 80%. Besides, the inhibition of growth at 75 g/ha with Chenopodium album [7] is 50%; in the experiment on Amaranthus [8], over 80%; in the experiment with Abutilon theophrasti [9], over 80%; with Echinochloa crus-galli [10], under 50%; in the experiment with Digitaria sanguinalis [11], 50%; with Chenopodium album [12], over 80%.
